Activity calls are given as the source filed them. No cut-off for these calls is given here.
Experiments:
[1] = system: Staphylococcus aureus; assay: Antibacterial activity against methicillin-susceptible Staphylococcus aureus 7/04 isolates after 18 hrs; type: functional
Outline: (§1)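 Agar-dilution MIC on Mueller–Hinton II agar per CLSI guidelines. Aqueous test solutions were added to liquid agar to give two dilution series across 6.25–400 µg/mL. Solidified plates were spot-inoculated with 2 µL aliquots to a final inoculum of 10^4 […]. […] Strains were standard S. aureus strains or hospital patient isolates typed MSSA/MRSA.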

[2] = system: Escherichia coli; assay: Antibacterial activity against Escherichia coli ATCC 25922 at 100 ug/disk […] by disc-diffusion method; type: functional, organism-based
[3] = system: Staphylococcus aureus; assay: Antibacterial activity against methicillin-susceptible Staphylococcus aureus 102/06 isolates after 18 hrs; type: functional; outline: as §1
[4] = system: Staphylococcus aureus; assay: Antibacterial activity against methicillin-susceptible Staphylococcus aureus 38/05 isolates after 18 hrs; type: functional; outline: as §1
[5] = system: Staphylococcus aureus; assay: Antibacterial activity against methicillin-resistant Staphylococcus aureus 92/06 isolates after 18 hrs; type: functional; outline: as §1
[6] = system: Staphylococcus aureus; assay: Antibacterial activity against methicillin-susceptible Staphylococcus aureus 42/05 isolates after 18 hrs; type: functional; outline: as §1
[7] = system: Staphylococcus aureus; assay: Antibacterial activity against Staphylococcus aureus NCTC 4163 at 400 ug/disk after 24 to 48 hrs by disc-diffusion method; type: functional; details: read-out: IZ
[8] = system: Staphylococcus aureus; assay: Antibacterial activity against Staphylococcus aureus NCTC 4163 at 100 ug/disk after 24 to 48 hrs by disc-diffusion method; type: functional; details: read-out: IZ
[9] = system: Staphylococcus aureus; assay: Antibacterial activity against Staphylococcus aureus ATCC 25923 after 18 hrs; type: functional; details: ATCC 25923, 18 h; outline: as §1
[10] = system: Staphylococcus aureus; assay: Antibacterial activity against methicillin-resistant Staphylococcus aureus 5/04 isolates after 18 hrs; type: functional; outline: as §1
[11] = system: Staphylococcus aureus; assay: Antibacterial activity against methicillin-resistant Staphylococcus aureus 1/04 isolates after 18 hrs; type: functional; outline: as §1
[12] = system: Staphylococcus aureus; assay: Antibacterial activity against methicillin-resistant Staphylococcus aureus 85/06 isolates after 18 hrs; type: functional; outline: as §1
[13] = system: Staphylococcus aureus; assay: Antibacterial activity against methicillin-resistant Staphylococcus aureus 56/05 isolates after 18 hrs; type: functional; outline: as §1
[14] = system: Staphylococcus aureus; assay: Antibacterial activity against methicillin-resistant Staphylococcus aureus 79/05 isolates after 18 hrs; type: functional; outline: as §1
[15] = system: Staphylococcus aureus; assay: Antibacterial activity against Staphylococcus aureus ATCC 25923 at 400 ug/disk after 24 to 48 hrs by disc-diffusion method; type: functional; details: read-out: IZ
[16] = system: Staphylococcus aureus; assay: Antibacterial activity against methicillin-susceptible Staphylococcus aureus 49/05 isolates after 18 hrs; type: functional; outline: as §1
[17] = system: Bordetella bronchiseptica; assay: Antibacterial activity against Bordetella bronchiseptica ATCC 4617 at 100 ug/disk […] by disc-diffusion method; type: functional; details: read-out: IZ
[18] = system: Staphylococcus aureus; assay: Antibacterial activity against methicillin-resistant Staphylococcus aureus 83/05 isolates after 18 hrs; type: functional; outline: as §1
[19] = system: Staphylococcus aureus; assay: Antibacterial activity against Staphylococcus aureus ATCC 6538P after 18 hrs; type: functional; outline: as §1
[20] = system: Staphylococcus aureus; assay: Antibacterial activity against methicillin-susceptible Staphylococcus aureus 14/04 isolates after 18 hrs; type: functional; outline: as §1
[21] = system: Staphylococcus aureus; assay: Antibacterial activity against methicillin-resistant Staphylococcus aureus 19/04 isolates after 18 hrs; type: functional; outline: as §1
[22] = system: Staphylococcus aureus; assay: Antibacterial activity against methicillin-susceptible Staphylococcus aureus 3/04 isolates after 18 hrs; type: functional; outline: as §1
[23] = system: Enterococcus hirae; assay: Antibacterial activity against Enterococcus hirae ATCC 10541 at 400 ug/disk after 24 to 48 hrs by disc-diffusion method; type: functional; details: read-out: IZ
[24] = system: Staphylococcus aureus; assay: Antibacterial activity against methicillin-resistant Staphylococcus aureus 46/05 isolates after 18 hrs; type: functional; outline: as §1
[25] = system: Pseudomonas aeruginosa; assay: Antibacterial activity against Pseudomonas aeruginosa ATCC 15442 at 400 ug/disk […] by disc-diffusion method; type: functional, organism-based
[26] = system: Staphylococcus aureus; assay: Antibacterial activity against Staphylococcus aureus ATCC 29213 at 400 ug/disk […] by disc-diffusion method; type: functional; details: read-out: IZ
[27] = system: Staphylococcus aureus; assay: Antibacterial activity against methicillin-susceptible Staphylococcus aureus 98/06 isolates after 18 hrs; type: functional; outline: as §1
[28] = system: Staphylococcus aureus; assay: Antibacterial activity against methicillin-susceptible Staphylococcus aureus 112/06 isolates after 18 hrs; type: functional; outline: as §1
[29] = system: Staphylococcus aureus; assay: Antibacterial activity against methicillin-resistant Staphylococcus aureus 55/05 isolates after 18 hrs; type: functional; outline: as §1
[30] = system: Bacillus subtilis; assay: Antibacterial activity against Bacillus subtilis ATCC 6633 at 400 ug/disk […] by disc-diffusion method; type: functional; details: read-out: IZ
[31] = system: Staphylococcus aureus; assay: Antibacterial activity against methicillin-susceptible Staphylococcus aureus 28/04 isolates after 18 hrs; type: functional; outline: as §1
[32] = system: Staphylococcus aureus; assay: Antibacterial activity against methicillin-susceptible Staphylococcus aureus 101/06 isolates after 18 hrs; type: functional; outline: as §1
[33] = system: Staphylococcus aureus; assay: Antibacterial activity against methicillin-resistant Staphylococcus aureus 29/04 isolates after 18 hrs; type: functional; outline: as §1
[34] = system: Pseudomonas aeruginosa; assay: Antibacterial activity against Pseudomonas aeruginosa ATCC 15442 at 100 ug/disk […] by disc-diffusion method; type: functional, organism-based
[35] = system: Staphylococcus aureus; assay: Antibacterial activity against methicillin-resistant Staphylococcus aureus 53/05 isolates after 18 hrs; type: functional; outline: as §1
[36] = system: Staphylococcus aureus; assay: Antibacterial activity against methicillin-susceptible Staphylococcus aureus 4/04 isolates after 18 hrs; type: functional; outline: as §1
[37] = system: Staphylococcus aureus; assay: Antibacterial activity against methicillin-resistant Staphylococcus aureus 80/05 isolates after 18 hrs; type: functional; outline: as §1
[38] = system: Bacillus subtilis; assay: Antibacterial activity against Bacillus subtilis ATCC 6633 at 100 ug/disk […] by disc-diffusion method; type: functional; details: read-out: IZ
[39] = system: Staphylococcus aureus; assay: Antibacterial activity against methicillin-resistant Staphylococcus aureus 91/06 isolates after 18 hrs; type: functional; outline: as §1
[40] = system: Escherichia coli; assay: Antibacterial activity against Escherichia coli ATCC 10538 at 100 ug/disk […] by disc-diffusion method; type: functional, organism-based
[41] = system: Staphylococcus aureus; assay: Antibacterial activity against methicillin-susceptible Staphylococcus aureus 40/05 isolates after 18 hrs; type: functional; outline: as §1
[42] = system: Staphylococcus aureus; assay: Antibacterial activity against methicillin-susceptible Staphylococcus aureus 69/05 isolates after 18 hrs; type: functional; outline: as §1
[43] = system: Staphylococcus aureus; assay: Antibacterial activity against Staphylococcus aureus ATCC 6538P at 400 ug/disk after 24 to 48 hrs by disc-diffusion method; type: functional; details: read-out: IZ
[44] = system: Staphylococcus aureus; assay: Antibacterial activity against Staphylococcus aureus ATCC 29213 after 18 hrs; type: functional; details: ATCC 29213, 18 h; outline: as §1
[45] = system: Staphylococcus aureus; assay: Antibacterial activity against Staphylococcus aureus NCTC 4163 after 18 hrs; type: functional; details: NCTC 4163, 18 h; outline: as §1
[46] = system: Staphylococcus aureus; assay: Antibacterial activity against methicillin-resistant Staphylococcus aureus 93/06 isolates after 18 hrs; type: functional; outline: as §1
[47] = system: Staphylococcus aureus; assay: Antibacterial activity against methicillin-susceptible Staphylococcus aureus 65/05 isolates after 18 hrs; type: functional; outline: as §1
[48] = system: Staphylococcus aureus; assay: Antibacterial activity against methicillin-resistant Staphylococcus aureus 84/05 isolates after 18 hrs; type: functional; outline: as §1
[49] = system: Candida albicans; assay: Antimicrobial activity against Candida albicans ATCC 10231 at 400 ug/disk after 24 to 48 hrs by disc-diffusion method; type: functional; details: read-out: IZ
Outline: (§2)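 Antifungal disc diffusion on YNB agar under CLSI guidelines. Sterile 10 mm filter-paper discs were loaded from aqueous solution with 100 or 400 µg of compound per disc. Plates were read after 24–48 h incubation at 30 °C.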

[50] = system: Staphylococcus aureus; assay: Antibacterial activity against methicillin-susceptible Staphylococcus aureus 60/05 isolates after 18 hrs; type: functional; outline: as §1
[51] = system: Staphylococcus aureus; assay: Antibacterial activity against Staphylococcus aureus ATCC 6538P at 100 ug/disk after 24 to 48 hrs by disc-diffusion method; type: functional; details: read-out: IZ
[52] = system: Pseudomonas aeruginosa; assay: Antibacterial activity against Pseudomonas aeruginosa NCTC 6749 at 400 ug/disk […] by disc-diffusion method; type: functional, organism-based
[53] = system: Bordetella bronchiseptica; assay: Antibacterial activity against Bordetella bronchiseptica ATCC 4617 at 400 ug/disk […] by disc-diffusion method; type: functional; details: read-out: IZ
[54] = system: Staphylococcus aureus; assay: Antibacterial activity against methicillin-susceptible Staphylococcus aureus 36/05 isolates after 18 hrs; type: functional; outline: as §1
[55] = system: Staphylococcus aureus; assay: Antibacterial activity against methicillin-susceptible Staphylococcus aureus 2/04 isolates after 18 hrs; type: functional; outline: as §1
[56] = system: Staphylococcus aureus; assay: Antibacterial activity against methicillin-resistant Staphylococcus aureus 90/06 isolates after 18 hrs; type: functional; outline: as §1
[57] = system: Pseudomonas aeruginosa; assay: Antibacterial activity against Pseudomonas aeruginosa NCTC 6749 at 100 ug/disk […] by disc-diffusion method; type: functional, organism-based
[58] = system: Staphylococcus aureus; assay: Antibacterial activity against methicillin-resistant Staphylococcus aureus 48/05 isolates after 18 hrs; type: functional; outline: as §1
[59] = system: Candida albicans; assay: Antimicrobial activity against Candida albicans ATCC 10231 at 100 ug/disk after 24 to 48 hrs by disc-diffusion method; type: functional, organism-based; outline: as §2
[60] = system: Staphylococcus aureus; assay: Antibacterial activity against methicillin-susceptible Staphylococcus aureus 6/04 isolates after 18 hrs; type: functional; outline: as §1
[61] = system: Enterococcus hirae; assay: Antibacterial activity against Enterococcus hirae ATCC 10541 at 100 ug/disk […] by disc-diffusion method; type: functional; details: read-out: IZ
[62] = system: Staphylococcus aureus; assay: Antibacterial activity against methicillin-susceptible Staphylococcus aureus 72/05 isolates after 18 hrs; type: functional; outline: as §1
[63] = system: Staphylococcus aureus; assay: Antibacterial activity against Staphylococcus aureus ATCC 25923 at 100 ug/disk after 24 to 48 hrs by disc-diffusion method; type: functional; details: read-out: IZ
[64] = system: Staphylococcus aureus; assay: Antibacterial activity against methicillin-resistant Staphylococcus aureus 54/05 isolates after 18 hrs; type: functional; outline: as §1
[65] = system: Staphylococcus aureus; assay: Antibacterial activity against Staphylococcus aureus ATCC 29213 at 100 ug/disk after 24 to 48 hrs by disc-diffusion method; type: functional; details: read-out: IZ
[66] = system: Staphylococcus aureus; assay: Antibacterial activity against methicillin-resistant Staphylococcus aureus 47/05 isolates after 18 hrs; type: functional; outline: as §1

CC1=C(C)C2(C)C3C(=O)N(OCC(O)C[N+](C)(C)CC(O)CON4C(=O)C5C(C4=O)C4(C)C(C)=C(C)C5(C)C4C)C(=O)C3C1(C)C2C.[Cl-] (stereo unspecified)
MIC [1]: 25 µg/mL
Activity [2]: inactive
MIC [3]: 50 µg/mL
MIC [4]: 50 µg/mL
MIC [5]: 100 µg/mL
MIC [6]: 25 µg/mL
zone of inhibition at 400 µg/disc [7]: 24 mm
zone of inhibition at 100 µg/disc [8]: 17 mm
MIC [9]: 50 µg/mL
MIC [10]: 200 µg/mL
MIC [11]: 50 µg/mL
MIC [12]: 100 µg/mL
MIC [13]: 50 µg/mL
MIC [14]: 200 µg/mL
zone of inhibition at 400 µg/disc [15]: 20 mm
MIC [16]: 25 µg/mL
zone of inhibition at 100 µg/disc [17]: 13 mm
MIC [18]: 50 µg/mL
MIC [19]: 50 µg/mL
MIC [20]: 25 µg/mL
MIC [21]: 200 µg/mL
MIC [22]: 25 µg/mL
zone of inhibition at 400 µg/disc [23]: 18 mm
MIC [24]: 50 µg/mL
Activity [25]: inactive
zone of inhibition at 400 µg/disc [26]: 24 mm
MIC [27]: 100 µg/mL
MIC [28]: 50 µg/mL
MIC [29]: 100 µg/mL
zone of inhibition at 400 µg/disc [30]: 30 mm
MIC [31]: 50 µg/mL
MIC [32]: 50 µg/mL
MIC [33]: 200 µg/mL
Activity [34]: inactive
MIC [35]: 50 µg/mL
MIC [36]: 25 µg/mL
MIC [37]: 50 µg/mL
zone of inhibition at 100 µg/disc [38]: 25 mm
MIC [39]: 100 µg/mL
Activity [40]: inactive
MIC [41]: 50 µg/mL
MIC [42]: 25 µg/mL
zone of inhibition at 400 µg/disc [43]: 23 mm
MIC [44]: 50 µg/mL
MIC [45]: 50 µg/mL
MIC [46]: 25 µg/mL
MIC [47]: 25 µg/mL
MIC [48]: 50 µg/mL
zone of inhibition at 400 µg/disc [49]: 14 mm
MIC [50]: 25 µg/mL
zone of inhibition at 100 µg/disc [51]: 17 mm
Activity [52]: inactive
zone of inhibition at 400 µg/disc [53]: 21 mm
MIC [54]: 50 µg/mL
MIC [55]: 25 µg/mL
MIC [56]: 100 µg/mL
Activity [57]: inactive
MIC [58]: 100 µg/mL
Activity [59]: inactive
MIC [60]: 25 µg/mL
zone of inhibition at 100 µg/disc [61]: 14 mm
MIC [62]: 50 µg/mL
zone of inhibition at 100 µg/disc [63]: 16 mm
MIC [64]: 50 µg/mL
zone of inhibition at 100 µg/disc [65]: 14 mm
MIC [66]: 50 µg/mL
